Source: ChEMBL document CHEMBL3091445, “The 3,7-diazabicyclo[3.3.1]nonane scaffold for subtype selective nicotinic acetylcholine receptor ligands. Part 2: carboxamide derivatives with different spacer motifs” (Bioorg Med Chem, 2013)
Active and inactive are the calls of the source. The rule behind the calls is not given here.

Experiments:
[1] = target: T1, Neuronal acetylcholine receptor; alpha3/beta4 (Homo sapiens) (UniProt P30926+P32297); assay: Antagonist activity at human alpha3beta4 nAChR expressed in Xenopus oocytes at 1 uM incubated for 8 secs followed by compound washout measured after 241 secs by two-electrode voltage clamp technique; format: cell-based
[2] = target: Neuronal acetylcholine receptor subunit alpha-7 (Rattus norvegicus, UniProt Q05941); assay: Displacement of [3H]methyllycaconitine from Sprague-Dawley rat brain alpha7 nAChR after 120 mins by liquid scintillation counting analysis; format: tissue-based
Sequence of Neuronal acetylcholine receptor subunit alpha-7 (Q05941 whole entry): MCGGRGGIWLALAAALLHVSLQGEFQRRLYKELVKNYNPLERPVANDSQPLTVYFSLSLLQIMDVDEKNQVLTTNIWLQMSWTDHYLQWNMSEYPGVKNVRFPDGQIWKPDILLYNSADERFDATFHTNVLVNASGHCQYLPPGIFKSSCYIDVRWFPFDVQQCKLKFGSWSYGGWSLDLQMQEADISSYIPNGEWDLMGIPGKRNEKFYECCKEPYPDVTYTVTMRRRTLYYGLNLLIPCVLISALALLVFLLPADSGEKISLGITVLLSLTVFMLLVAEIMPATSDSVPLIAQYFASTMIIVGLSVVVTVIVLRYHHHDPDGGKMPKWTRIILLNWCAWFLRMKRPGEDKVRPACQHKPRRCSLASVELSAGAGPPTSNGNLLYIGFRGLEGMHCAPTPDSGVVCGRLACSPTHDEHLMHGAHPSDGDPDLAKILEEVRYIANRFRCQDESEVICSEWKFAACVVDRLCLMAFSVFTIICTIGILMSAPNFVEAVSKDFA
In short: (§1)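 Radioligand competition binding gave Ki values, reported as mean ± SEM from 2–10 independent experiments.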

[3] = target: Neuronal acetylcholine receptor subunit alpha-7 (Homo sapiens) (UniProt P36544); assay: Antagonist activity at human alpha7 nAChR expressed in Xenopus oocytes assessed as inhibition of acetylcholine-induced effect at 1 uM incubated for 12 secs followed by compound washout measured after 181 secs by two-electrode voltage clamp technique; format: cell-based
Sequence of Neuronal acetylcholine receptor subunit alpha-7 (Homo sapiens) (P36544 whole entry): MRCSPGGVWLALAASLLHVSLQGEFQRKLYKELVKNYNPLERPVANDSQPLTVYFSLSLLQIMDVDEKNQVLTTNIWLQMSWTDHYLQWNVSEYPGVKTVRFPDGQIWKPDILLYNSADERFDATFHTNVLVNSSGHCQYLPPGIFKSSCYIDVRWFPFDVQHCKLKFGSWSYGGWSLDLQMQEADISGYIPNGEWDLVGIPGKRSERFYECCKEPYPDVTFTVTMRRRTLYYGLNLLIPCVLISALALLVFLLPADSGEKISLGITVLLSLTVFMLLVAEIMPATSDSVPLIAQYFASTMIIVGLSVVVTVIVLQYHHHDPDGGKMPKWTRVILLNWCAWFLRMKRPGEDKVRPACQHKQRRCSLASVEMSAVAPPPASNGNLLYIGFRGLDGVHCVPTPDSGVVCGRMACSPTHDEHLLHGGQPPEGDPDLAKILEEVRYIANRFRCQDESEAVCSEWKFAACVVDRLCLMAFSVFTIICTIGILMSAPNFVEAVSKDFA

[4] = Displacement of [3H]epibatidine from calf adrenal alpha3beta4 nAChR after 90 mins by liquid scintillation counting analysis; set-up: species or system Bos taurus
[5] = target: T2, Nicotinic acetylcholine receptor alpha1/beta1/epsilon/delta (Mus musculus) (UniProt P04756+P09690+P02716+P20782); assay: Antagonist activity at mouse muscle alpha1beta1epsilondelta nAChR expressed in Xenopus oocytes assessed as inhibition of acetylcholine-induced effect at 1 uM incubated for 8 secs followed by compound washout measured after 241 secs by two-electrode voltage clamp technique; format: cell-based
[6] = Displacement of [3H]epibatidine from Torpedo californica electroplax (alpha1)2beta1gammadelta nAChR after 90 mins by liquid scintillation counting analysis; set-up: species or system Tetronarce californica
[7] = target: Neuronal acetylcholine receptor; alpha4/beta2 (Rattus norvegicus, UniProt P09483+P12390); assay: Displacement of [3H]epibatidine from Sprague-Dawley rat brain alpha4beta2 nAChR after 90 mins by liquid scintillation counting analysis; in short: as §1
Sequence of Neuronal acetylcholine receptor; alpha4/beta2 (P09483 whole entry): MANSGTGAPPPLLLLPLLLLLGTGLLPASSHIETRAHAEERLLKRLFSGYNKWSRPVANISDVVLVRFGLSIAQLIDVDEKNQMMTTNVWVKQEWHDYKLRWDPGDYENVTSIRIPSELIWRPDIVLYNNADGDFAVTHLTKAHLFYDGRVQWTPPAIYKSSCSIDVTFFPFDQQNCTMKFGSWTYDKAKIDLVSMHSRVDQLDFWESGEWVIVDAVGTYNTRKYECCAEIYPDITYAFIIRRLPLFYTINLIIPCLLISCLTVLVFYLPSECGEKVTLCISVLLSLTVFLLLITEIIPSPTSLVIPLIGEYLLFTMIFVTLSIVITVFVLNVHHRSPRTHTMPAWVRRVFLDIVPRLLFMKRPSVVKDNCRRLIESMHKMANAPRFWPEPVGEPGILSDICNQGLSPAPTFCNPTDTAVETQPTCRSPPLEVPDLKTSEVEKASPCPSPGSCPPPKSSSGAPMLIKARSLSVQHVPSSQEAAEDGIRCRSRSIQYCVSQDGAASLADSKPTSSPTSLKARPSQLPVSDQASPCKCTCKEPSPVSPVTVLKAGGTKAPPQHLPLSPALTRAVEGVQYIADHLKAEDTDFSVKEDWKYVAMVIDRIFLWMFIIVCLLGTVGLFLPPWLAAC
Sequence of Neuronal acetylcholine receptor; alpha4/beta2 (P12390 whole entry): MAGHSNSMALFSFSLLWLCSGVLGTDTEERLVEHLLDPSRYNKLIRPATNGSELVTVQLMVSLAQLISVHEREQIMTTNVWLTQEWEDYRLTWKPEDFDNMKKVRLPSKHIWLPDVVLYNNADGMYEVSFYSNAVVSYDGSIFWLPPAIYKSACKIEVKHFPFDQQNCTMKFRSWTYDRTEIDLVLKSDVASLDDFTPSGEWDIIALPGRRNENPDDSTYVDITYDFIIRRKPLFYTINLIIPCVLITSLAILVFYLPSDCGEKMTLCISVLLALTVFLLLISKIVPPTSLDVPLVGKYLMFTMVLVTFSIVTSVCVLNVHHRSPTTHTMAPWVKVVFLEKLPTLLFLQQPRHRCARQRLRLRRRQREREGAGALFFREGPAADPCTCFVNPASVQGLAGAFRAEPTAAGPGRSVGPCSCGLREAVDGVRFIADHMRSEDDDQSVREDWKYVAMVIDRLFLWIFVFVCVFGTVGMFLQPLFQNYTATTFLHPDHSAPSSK

[8] = target: T1, Neuronal acetylcholine receptor; alpha3/beta4 (Homo sapiens); assay: Agonist activity at human alpha3beta4 nAChR expressed in Xenopus oocytes at 10 uM incubated for 8 secs followed by compound washout measured after 241 secs by two-electrode voltage clamp technique; format: cell-based
[9] = target: T3, Neuronal acetylcholine receptor; alpha4/beta2 (Homo sapiens) (UniProt P17787+P43681); assay: Antagonist activity at human alpha4beta2 nAChR expressed in Xenopus oocytes assessed as inhibition of acetylcholine-induced effect at 1 uM incubated for 8 secs followed by compound washout measured after 241 secs by two-electrode voltage clamp technique; format: cell-based
[10] = target: T2, Nicotinic acetylcholine receptor alpha1/beta1/epsilon/delta (Mus musculus); assay: Agonist activity at mouse muscle alpha1beta1epsilondelta nAChR expressed in Xenopus oocytes at 10 uM incubated for 8 secs followed by compound washout measured after 241 secs by two-electrode voltage clamp technique; format: cell-based
[11] = target: T3, Neuronal acetylcholine receptor; alpha4/beta2 (Homo sapiens); assay: Partial agonist activity at human alpha4beta2 nAChR expressed in Xenopus oocytes at 10 uM incubated for 8 secs followed by compound washout measured after 241 secs by two-electrode voltage clamp technique; format: cell-based
[12] = target: T1, Neuronal acetylcholine receptor; alpha3/beta4 (Homo sapiens); assay: Agonist activity at human alpha3beta4 nAChR expressed in Xenopus oocytes at 1 uM incubated for 8 secs followed by compound washout measured after 241 secs by two-electrode voltage clamp technique; format: cell-based
[13] = target: T2, Nicotinic acetylcholine receptor alpha1/beta1/epsilon/delta (Mus musculus); assay: Agonist activity at mouse muscle alpha1beta1epsilondelta nAChR expressed in Xenopus oocytes at 1 uM incubated for 8 secs followed by compound washout measured after 241 secs by two-electrode voltage clamp technique; format: cell-based
[14] = target: T3, Neuronal acetylcholine receptor; alpha4/beta2 (Homo sapiens); assay: Partial agonist activity at human alpha4beta2 nAChR expressed in Xenopus oocytes at 1 uM incubated for 8 secs followed by compound washout measured after 241 secs by two-electrode voltage clamp technique; format: cell-based
[15] = target: Neuronal acetylcholine receptor subunit alpha-7 (Homo sapiens) (UniProt P36544); assay: Agonist activity at human alpha7 nAChR expressed in Xenopus oocytes at 1 uM incubated for 12 secs followed by compound washout measured after 181 secs by two-electrode voltage clamp technique; format: cell-based
[16] = target: Neuronal acetylcholine receptor subunit alpha-7 (Homo sapiens) (UniProt P36544); assay: Agonist activity at human alpha7 nAChR expressed in Xenopus oocytes at 10 uM incubated for 12 secs followed by compound washout measured after 181 secs by two-electrode voltage clamp technique; format: cell-based

COc1ccc(C#CC(=O)N2C[C@@H]3CNC[C@@H](C3)C2)cc1OC
Activity [1]: inactive
Ki [2]: > 1 µM
inhibition [3]: inactive
Ki [4]: > 1 µM
inhibition [5]: Active
Ki [6]: > 5 µM
Ki [7]: 0.0021 µM
Activity [8]: inactive
antagonist activity (active/inactive) [9]: Active
Activity [10]: inactive
Activity [11]: Active

O=C(c1ccc(-n2ccnc2)cc1)N1C[C@@H]2CNC[C@@H](C2)C1
Activity [1]: inactive
Activity [12]: inactive
Ki [2]: > 1 µM
inhibition [3]: inactive
Ki [4]: > 1 µM
inhibition [5]: inactive
Ki [6]: > 5 µM
Ki [7]: 0.0056 µM
Activity [8]: inactive
antagonist activity (active/inactive) [9]: Active
Activity [13]: inactive
Activity [10]: inactive
Activity [11]: Active
Activity [14]: Active
Activity [15]: inactive

O=C(c1ccc(-c2cccnc2)cc1)N1C[C@@H]2CNC[C@@H](C2)C1
Activity [1]: inactive
Activity [12]: inactive
Ki [2]: > 1 µM
inhibition [3]: inactive
Ki [4]: > 1 µM
inhibition [5]: inactive
Ki [6]: > 5 µM
Ki [7]: 0.025 µM
Activity [8]: inactive
antagonist activity (active/inactive) [9]: Active
Activity [13]: inactive
Activity [10]: inactive
Activity [11]: Active
Activity [14]: Active
Activity [15]: inactive

CS(=O)(=O)c1ccc(CC(=O)N2C[C@@H]3CNC[C@@H](C3)C2)cc1
Activity [1]: inactive
Activity [12]: inactive
Ki [2]: > 5 µM
inhibition [3]: inactive
Ki [4]: > 5 µM
inhibition [5]: inactive
Ki [6]: > 5 µM
Ki [7]: 0.0229 µM
Activity [8]: inactive
antagonist activity (active/inactive) [9]: Active
Activity [13]: inactive
Activity [10]: inactive
Activity [11]: Active
Activity [14]: Active
Activity [15]: inactive

COc1ccc(C#CC(=O)N2C[C@@H]3CNC[C@@H](C3)C2)cc1Cl
Activity [1]: inactive
Ki [2]: > 1 µM
inhibition [3]: inactive
Ki [4]: > 1 µM
inhibition [5]: inactive
Ki [6]: > 5 µM
Ki [7]: 0.000991 µM
Activity [8]: inactive
antagonist activity (active/inactive) [9]: Active
Activity [10]: inactive
Activity [11]: Active

O=C(/C=C/c1ccc2c(c1)OCO2)N1C[C@@H]2CNC[C@@H](C2)C1
Activity [1]: inactive
Activity [12]: inactive
Ki [2]: > 1 µM
inhibition [3]: inactive
Ki [4]: > 1 µM
inhibition [5]: inactive
Ki [6]: > 5 µM
Ki [7]: 0.0369 µM
Activity [8]: inactive
Activity [13]: inactive
Activity [10]: inactive
Activity [11]: Active
Activity [14]: Active
Activity [15]: inactive

O=C(C#Cc1ccc2c(c1)OCO2)N1C[C@@H]2CNC[C@@H](C2)C1
Activity [1]: inactive
Ki [2]: > 1 µM
inhibition [3]: inactive
Ki [4]: > 1 µM
inhibition [5]: inactive
Ki [6]: > 5 µM
Ki [7]: 0.0031 µM
Activity [8]: inactive
antagonist activity (active/inactive) [9]: Active
Activity [10]: inactive
Activity [11]: Active

O=C(Cc1ccncc1)N1C[C@@H]2CNC[C@@H](C2)C1
Activity [1]: inactive
Activity [12]: inactive
Ki [2]: > 1 µM
inhibition [3]: inactive
Ki [4]: > 1 µM
inhibition [5]: inactive
Ki [6]: > 5 µM
Ki [7]: 0.0144 µM
Activity [8]: inactive
Activity [13]: inactive
Activity [10]: inactive
Activity [11]: Active
Activity [14]: Active
Activity [15]: inactive

O=C(/C=C/c1cccnc1)N1C[C@@H]2CNC[C@@H](C2)C1
Activity [1]: inactive
Activity [12]: inactive
Ki [2]: > 1 µM
inhibition [3]: inactive
Ki [4]: > 1 µM
inhibition [5]: inactive
Ki [6]: > 5 µM
Ki [7]: 0.0326 µM
Activity [8]: inactive
Activity [13]: inactive
Activity [10]: inactive
Activity [11]: Active
Activity [14]: Active
Activity [15]: inactive

O=C([C@@H]1C[C@H]1c1ccccc1)N1C[C@@H]2CNC[C@@H](C2)C1
Ki [2]: > 10 µM
inhibition [3]: inactive
inhibition [5]: inactive
Ki [7]: 0.0012 µM
Activity [8]: Active
antagonist activity (active/inactive) [9]: Active
Activity [10]: inactive
Activity [16]: Active

O=C(c1ccc(-c2ccncc2)cc1)N1C[C@@H]2CNC[C@@H](C2)C1
Activity [1]: inactive
Activity [12]: inactive
Ki [2]: > 1 µM
inhibition [3]: inactive
Ki [4]: > 1 µM
inhibition [5]: inactive
Ki [6]: > 5 µM
Ki [7]: 0.0071 µM
Activity [8]: inactive
antagonist activity (active/inactive) [9]: Active
Activity [13]: inactive
Activity [10]: inactive
Activity [11]: Active
Activity [14]: Active
Activity [15]: inactive

O=C(/C=C/c1ccccc1)N1C[C@@H]2CNC[C@@H](C2)C1
Activity [1]: inactive
Activity [12]: inactive
Ki [2]: > 5 µM
inhibition [3]: inactive
Ki [4]: > 5 µM
inhibition [5]: inactive
Ki [6]: > 10 µM
Ki [7]: 0.0551 µM
Activity [8]: inactive
Activity [13]: inactive
Activity [10]: inactive
Activity [11]: Active
Activity [14]: Active
Activity [15]: inactive

O=C(Cc1ccc2c(c1)OCO2)N1C[C@@H]2CNC[C@@H](C2)C1
Activity [1]: inactive
Activity [12]: inactive
Ki [2]: > 1 µM
inhibition [3]: inactive
Ki [4]: > 1 µM
inhibition [5]: inactive
Ki [6]: > 5 µM
Ki [7]: 0.0132 µM
Activity [8]: inactive
Activity [13]: inactive
Activity [10]: inactive
Activity [11]: Active
Activity [14]: Active
Activity [15]: inactive
